Assays:
[1] = melting temperature; fluorescence melt of hairpins on a sequencing array, two-state fit, raised by 9.35 °C to match UV melts; conditions: sodium 0.088 M
In short: (§1)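 Cy3 fluorescence of library hairpins on a sequenced MiSeq flow cell, with annealed Cy3 and quencher oligos, was imaged in 50 mM Na-HEPES pH 8.0, 25 mM NaCl in 2.5 °C steps up to 60 °C. Signals were normalised to pre-quench Cy3 and to control variants. Melting temperature and folding enthalpy came from bootstrapped two-state fits, inverse-variance combined over four replicates. Fitted temperatures were raised by 9.35 °C to match UV melts.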

[2] = folding enthalpy; higher = less favourable; fluorescence melt of hairpins on a sequencing array, two-state fit; conditions: sodium 0.088 M
In short: as §1

Row | Sequence | Tm [1] | folding enthalpy [2]
1 | GACAGCGAAAGCTTGGTC ((((((....)))..))) | 40 °C | -17.9 kcal/mol
2 | GACAGCGGAAACGCTATC ((.((((....)))).)) | 36.7 °C | -14 kcal/mol
3 | GACAGGAAACTGTC (((((....))))) | 51.6 °C | -31.3 kcal/mol
4 | GACAGGGGAAACCCCATC ((..(((....)))..)) | 27.1 °C | -13.2 kcal/mol
5 | GACAGGGGAAACTCTGTC (((((.(....).))))) | 48.1 °C | -35 kcal/mol
6 | GACAGTACGAAAGTAGTC (((..(((....)))))) | 31.1 °C | -16.2 kcal/mol
7 | GACAGTGGAAACACTATC ((.((((....)))).)) | 29.5 °C | -15.9 kcal/mol
8 | GACATAGGAAACCATGTC (((((.(....).))))) | 37.5 °C | -29.1 kcal/mol
9 | GACATCCCGAAAGGGGTC (((..(((....)))))) | 34.4 °C | -11.1 kcal/mol
10 | GACATCCGAAAGGAGGTC (((.(((....))).))) | 57.9 °C | -40 kcal/mol
11 | GACATGAAAATGTC (((((....))))) | 50.4 °C | -24 kcal/mol
12 | GACATGACGAAAGTCGTC (((..(((....)))))) | 41.6 °C | -10.3 kcal/mol
13 | GACATGCCGAAAGGCGTC (((..(((....)))))) | 41.2 °C | -11.1 kcal/mol
14 | GACATGGCGAAAGCCGTC (((..(((....)))))) | 50.7 °C | -10.1 kcal/mol
15 | GACATGGGAAACCATGCC (.(((((....))))).) | 42.8 °C | -15.1 kcal/mol
16 | GACATGGGAAACCATGTC (((((((....))))))) | 61.3 °C | -42.8 kcal/mol
17 | GACATGGGAAACTGTGTC ((((..(....)..)))) | 37.2 °C | -28.2 kcal/mol
18 | GACATTGCGAAAGCAGTC (((..(((....)))))) | 32.4 °C | -10 kcal/mol
19 | GACATTGGAAACGATGTC (((((.(....).))))) | 46.7 °C | -36.1 kcal/mol

Row | Sequence | Tm [1] | folding enthalpy [2]
20 | GACCAACGAAAGTTGTC (((.(((....)))))) | 40.8 °C | -14.5 kcal/mol
21 | GACCAAGGAAACTCGGTC ((((.((....)).)))) | 37.8 °C | -29.3 kcal/mol
22 | GACCACCGAAAGGTCGTC (((.(((....))).))) | 45.1 °C | -29.5 kcal/mol
23 | GACCACCGAAAGGTTGTC (((.(((....))).))) | 48.2 °C | -32.2 kcal/mol
24 | GACCACGAAAGTGAGTC ((((((....))).))) | 52.2 °C | -30.5 kcal/mol
25 | GACCACGAAAGTGATGTC ((((((....)))..))) | 38.3 °C | -17.6 kcal/mol
26 | GACCACGAAAGTGCCGTC ((((((....)))..))) | 33.6 °C | -12 kcal/mol
27 | GACCACGAAAGTGCGTC ((((((....))).))) | 53.7 °C | -22.8 kcal/mol
28 | GACCACGAAAGTGGGTC ((((((....))).))) | 60.1 °C | -13.7 kcal/mol
29 | GACCACGAAAGTGTCGTC ((((((....)))..))) | 44.8 °C | -18.7 kcal/mol
30 | GACCACGGAAACGTGACC (..((((....))))..) | 29.2 °C | -8.43 kcal/mol
31 | GACCAGCGAAAGCTGTC (((.(((....)))))) | 45 °C | -11.3 kcal/mol
32 | GACCAGGCGAAAGCCGTC (((..(((....)))))) | 36.2 °C | -7.64 kcal/mol
33 | GACCAGGGAAACCTAGTC (((.(((....))).))) | 32.7 °C | -16.9 kcal/mol
34 | GACCATGGAAACATGGTC (((((((....))))))) | 65.1 °C | -43.1 kcal/mol
35 | GACCCACGAAAGTGCGTC (((.(((....))).))) | 46.7 °C | -26.1 kcal/mol
36 | GACCCACGAAAGTGGTC (((.(((....)))))) | 51.5 °C | -13.3 kcal/mol
37 | GACCCCCGAAAGGGTGTC (((.(((....))).))) | 51.8 °C | -25 kcal/mol
38 | GACCCCGAAAGGGAAGTC ((((((....)))..))) | 42.1 °C | -16.1 kcal/mol

Reference: the array DNA melting data of Ke et al. (doi:10.1101/2024.01.08.574731)
